How the values were obtained:
Type in all cases: cell-based
[1] = Cytotoxicity against human Raji cells assessed as cell viability at 3.2 nmol by trypan blue staining; conditions: read-out: Activity
In short: (§1)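 Raji cells grown to 10^6 cells/mL, pelleted and resuspended in RPMI 1640 with 10% FCS, 4 mM n-butyric acid and 32 pmol TPA (20 ng/mL). Test agent added in DMSO at mole ratios to TPA (1000 = 32 nmol, 500 = 16 nmol, 100 = 3.2 nmol, 10 = 0.32 nmol). Incubated 37 °C for 48 h. Viability counted by hemocytometer with Trypan Blue.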

[2] = Cytotoxicity against human Raji cells assessed as cell viability at 16 nmol by trypan blue staining; conditions: read-out: Activity; in short: as §1
Raji [3] = assay: Inhibition of 12-O-tetradecanoylphorbol-13-acetate-induced EBV-early antigen activation in human Raji cells assessed as EA activation at 32 nmol relative to 12-O-tetradecanoylphorbol-13-acetate; parameters: scale not given: the % may be the effect or the level left; conditions: human gammaherpesvirus 4
In short: (§2)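 Raji cells at 10^6 cells/mL resuspended in RPMI 1640 with 10% FCS, 4 mM n-butyric acid as inducer and 32 pmol TPA (20 ng/mL in DMSO), plus test agent in DMSO (32, 16, 3.2 or 0.32 nmol). Held 37 °C for 48 h. EA-positive cells scored blind, at least 500 cells per assay. Values are % of the TPA positive control (100%), ± s.d.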

Raji [4] = assay: Inhibition of 12-O-tetradecanoylphorbol-13-acetate-induced EBV-early antigen activation in human Raji cells assessed as EA activation at 0.32 nmol relative to 12-O-tetradecanoylphorbol-13-acetate; parameters: scale not given: the % may be the effect or the level left; conditions: human gammaherpesvirus 4; in short: as §2
Raji [5] = assay: Inhibition of 12-O-tetradecanoylphorbol-13-acetate-induced EBV-early antigen activation in human Raji cells assessed as EA activation at 16 nmol relative to 12-O-tetradecanoylphorbol-13-acetate; parameters: scale not given: the % may be the effect or the level left; conditions: human gammaherpesvirus 4; in short: as §2
[6] = Cytotoxicity against human Raji cells assessed as cell viability at 0.32 nmol by trypan blue staining; conditions: read-out: Activity; in short: as §1
[7] = Cytotoxicity against human Raji cells assessed as cell viability at 32 nmol by trypan blue staining; conditions: read-out: Activity; in short: as §1
Raji [8] = assay: Inhibition of 12-O-tetradecanoylphorbol-13-acetate-induced EBV-early antigen activation in human Raji cells assessed as EA activation at 3.2 nmol relative to 12-O-tetradecanoylphorbol-13-acetate; parameters: scale not given: the % may be the effect or the level left; conditions: human gammaherpesvirus 4; in short: as §2

SMILES | viability at 3.2 nmol [1] | viability at 16 nmol [2] | Activity (Raji [3]) | Activity (Raji [4]) | Activity (Raji [5]) | viability at 0.32 nmol [6] | viability at 32 nmol [7] | Activity (Raji [8])
C=C1CC(CC(C)(O)C2COc3ccc4ccc(=O)oc4c3O2)OC1=O (stereo not given) [CLAUSLACTONE A] | > 80% | > 80% | 26.4% | 100% | 59.2% | > 80% | 60% | 85.2%
CC1(O)CC(CC(C)(O)C2COc3ccc4ccc(=O)oc4c3O2)OC1=O (stereo not given) [CLAUSLACTONE B] | > 80% | > 80% | 17.1% | 100% | 50.5% | > 80% | 60% | 82.7%
CC(O)(CC1CC(O)(CO)C(=O)O1)C1COc2ccc3ccc(=O)oc3c2O1 (stereo not given) [CLAUSLACTONE C] | > 80% | > 80% | 10.3% | 95.3% | 46.9% | > 80% | 60% | 80.1%
CC(O)(CC1C=C(CO)C(=O)O1)C1COc2ccc3ccc(=O)oc3c2O1 (stereo not given) [CLAUSLACTONE D] | > 80% | > 80% | 19.6% | 100% | 52.3% | > 80% | 60% | 84.8%
C=C1CC(C/C(C)=C/COc2ccc3ccc(=O)oc3c2O)OC1=O (stereo not given) [CLAUSLACTONE E] | > 80% | > 80% | 22.4% | 100% | 58.8% | > 80% | 60% | 86.2%
C=C1CC(CC2(C)OC2COc2ccc3ccc(=O)oc3c2)OC1=O (stereo not given) [CLAUSLACTONE F] | > 80% | > 80% | 29.3% | 100% | 62.7% | > 80% | 60% | 89.6%
CC1(O)CC(CC2(C)OC2COc2ccc3ccc(=O)oc3c2)OC1=O (stereo not given) [CLAUSLACTONE H] | > 80% | > 80% | 25.1% | 100% | 60.4% | > 80% | 60% | 88.4%
C/C(=C\COc1ccc2ccc(=O)oc2c1)CC1CC(O)(CO)C(=O)O1 (stereo not given) [CLAUSLACTONE I] | > 80% | > 80% | 20.6% | 100% | 54.3% | > 80% | 60% | 82.5%
CC1(CC2C=C(CO)C(=O)O2)OC1COc1ccc2ccc(=O)oc2c1 (stereo not given) [CLAUSLACTONE J] | > 80% | > 80% | 27.4% | 100% | 65.8% | > 80% | 60% | 85.2%
COc1ccc2ccc(=O)oc2c1 [HERNIARIN] | > 80% | 60% | 0% | 100% | 71.7% | > 80% | 30% | 100%
